Screening results as filed in PubChem.
Compounds with a hit are over-represented: about 3.4% of the library has one in this group of screens.
Mdm2 ligase inh = MDM2-luciferase reporter signal enhancers, primary screen, MDM2 E3 ligase inhibitor project, cell-based, luminescence, 1536-well; E3 ubiquitin-protein ligase Mdm2 (Homo sapiens), Q00987; cell-based MDM2 ubiquitination luciferase reporter, 2 h; 0 = plate control, 100 = twice control, blank-subtracted; signal enhancement, % at 5 µM; actives 0.11% (n = 210,000); AID 1230, 2008;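 active means signal enhancement of 30% or more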;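 further: luminescence tracks abundance of the self-degrading MDM2-luciferase fusion protein; higher signal means inhibition of MDM2 E3 ligase activity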
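Buffer or medium: Cells held in DMEM | Assay system: Stable mammalian line carrying autodegrading MDM2–luciferase fusion reporter | Quantity: 2000 cells/well | Times: 4 h settle plus 2 h compound, 37 °C | Doses: One concentration, 5 µM, with 0.2% DMSO | Technique: Luminescence with SteadyLite reagent, 15 min at room temperature | Benchmarks: Plate controls and plate blanks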
Cl transport mod = KCC2 cotransporter modulators, thallium flux, primary screen, cell-based, HEK293 KCC2, FluoZin-2 fluorescence, MLSMR; actives 2.2% (n = 190,000); KCC2 cells, thallium flux FluoZin-2 fluorescence; Solute carrier family 12 member 5 (Homo sapiens), Q9H2X9; AID 1456, 2008; B-score of Tl+ flux slope (higher = more flux/activation; lower = inhibition) at 10 µM;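 active means thallium flux slope and its plate-corrected score both differing from the plate sample mean at a set confidence after two filtering rounds, in either direction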;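 further: slope of fluorescence scaled to starting intensity during 10 to 20 s after thallium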
p97 ATPase inh = inhibitors of human p97 ATPase, primary screen, biochemical. inhibition, % at 8 µM. AID 1481, 2009. actives 0.42% (n = 220,000). recombinant p97 ATPase, Kinase-Glo ATP luminescence, 3 h; in the data active means inhibition above about 15%;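 further: 0% = DMSO vehicle and 100% = wells lacking enzyme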
PKD1 kinase inh = inhibitors of human PKD1 kinase, biochemical, fluorescence polarization; Serine/threonine-protein kinase D1 (Homo sapiens), Q15139; actives 0.056% (n = 200,000); PKD1 kinase fluorescence polarization assay; AID 797, 2007; inhibition, % (test concentration not listed); in the data active means inhibition above about 50%
Redox H2O2 prof = compounds producing H2O2 with reducing agent – biochemical, NIH compound library profiling, artefact control for MLSCN library redox annotation, primary screen; actives 0.03% (n = 200,000); DTT-dependent redox cycling H2O2, phenol red/HRP absorbance; 100% = 100 µM peroxide control, 0% = buffer; activation, % at 10 µM;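 active means activation of at least 50% relative to the plate's high and low controls in the primary single-dose screen; inactive means activation below 50%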;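 further: compound incubated with DTT at 0.8 mM final as the reducing agent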
ROMK mod = ROMK potassium channel modulators, primary screen, cell-based, thallium flux, MLSMR library; actives 2% (n = 130,000); Tet-inducible ROMK, thallium flux fluorescence; actives lie on both sides; B-score at 10 µM; ATP-sensitive inward rectifier potassium channel 1 (Homo sapiens), P48048;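 active means signal ratio slope over the read window, or its plate-corrected B-score, at least 3 SD from the plate mean, either direction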;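 further: B-score of the F/F0 ratio slope over 7 to 12 s after thallium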
KCC2 secondary = KCC2 modulators in sodium-free buffer, confirmation, cell-based, HEK293 KCC2, thallium flux, secondary assay; normalised thallium flux (F/F0 slope) at 10 µM; AID 1713, 2009; actives 15% (n = 3,700); shares compounds with Cl transport mod; FluoZin2 fluorescence; active compounds read high;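 active means thallium flux slope above the same plate's solvent-only control mean plus 3 SD; inconclusive means the two replicate wells disagree; inactive means no significant difference from solvent-only control wells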
KCC2 bumet counter = thallium flux persisting under bumetanide in KCC2 cells, confirmation, counter-screen for KCC2 modulator project, cell-based, HEK293 KCC2, FluoZin2, secondary assay 3. HEK293-KCC2 + bumetanide/ouabain; active compounds read high. actives 49% (n = 3,700). shares compounds with Cl transport mod. AID 1714, 2009. normalized thallium flux at 10 µM;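 active means thallium entry rate above the same plate's blocked-transporter control wells by more than 3 SD; inconclusive means the two repeat wells disagree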;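 further: raw slope of fluorescence over initial fluorescence between 10 and 20 s after thallium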
KCC2 sec2 = KCC2 modulators without ouabain present, confirmation, cell-based, HEK293 KCC2, thallium flux, FluoZin2, secondary assay 2 | shares compounds with Cl transport mod | thallium flux FluoZin2 fluorescence; actives lie on both sides; F/F0 rise rate, 10–20 s post-thallium | normalized thallium flux at 10 µM | actives 23% (n = 3,700);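 active means thallium flux slope more than 3 SD above or below the plate's solvent-only control mean, mostly below; inconclusive means the two repeat wells disagreed; inactive means no significant shift from solvent-only controls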;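 further: raw slope with 0.1% DMSO as baseline and bumetanide as block control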
HEK293 Tl flux = thallium flux modulation in parental HEK cells, confirmation, counter-screen for KCC2 modulator project, cell-based, counterscreen 1; shares compounds with Cl transport mod; HEK293 parental cells, thallium flux FluoZin2, ouabain; baseline-ratio fluorescence slope, 10–20 s after thallium; thallium flux rate (normalised fluorescence) at 10 µM; actives 46% (n = 3,700);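 active means thallium flux rate significantly above the same plate's solvent-only control wells, beyond their mean plus 3 SD; inconclusive means the two replicate wells gave conflicting results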
KCC2 retest ouab = KCC2 inhibitors and activators, ouabain retest, confirmation, HEK-KCC2 cells; shares compounds with Cl transport mod; HEK293-KCC2, thallium flux FluoZin2 fluorescence; bidirectional: low = inhibitor, high = activator; raw Tl+ flux slope (below DMSO = inhibition, above = activation) at 10 µM; actives 48% (n = 3,700); AID 1717, 2009;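 active means thallium flux slope beyond 3 SD from same-plate DMSO control mean in most replicates, usually higher, sometimes lower; inconclusive means repeat tests gave conflicting results; inactive means no significant difference from controls in most replicates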;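 further: slope of initial-normalized fluorescence between seconds 10 and 20 after thallium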
HEK counter2 = native HEK Tl+ uptake effects, second counter-screen – HEK cells, counterscreen 2, counter-screen for KCC2 modulator project, confirmation; shares compounds with Cl transport mod; HEK293 parental, thallium flux FluoZin-2 fluorescence slope; thallium flux slope at 10 µM; actives 33% (n = 3,700); AID 1718, 2009;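 active means thallium flux slope above the same plate's solvent-control mean plus 3 SD in both duplicate wells; inconclusive means duplicate wells that disagreed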;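 further: run without ouabain in cells lacking the KCC2 cotransporter; slope of fluorescence scaled to its starting value between 10 and 20 s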
* marks the source's active call; other numbers are inactive results; i = inactive; ? = inconclusive; . = not tested or not shown.

SMILES	Mdm2 ligase inh	Cl transport mod	p97 ATPase inh	PKD1 kinase inh	Redox H2O2 prof	ROMK mod	KCC2 secondary	KCC2 bumet counter	KCC2 sec2	HEK293 Tl flux	KCC2 retest ouab	HEK counter2
CC1(C)C(CSc2nc3ccccc3[nH]2)C1(Cl)Cl (centres undefined)	12.2	-0.0982	-0.5	9.2	-1.9	-0.497	.	.	.	.	.	.
O=C1CS/C(=C/C(=O)c2cccc(Cl)c2)N1	-16.9	6.79*	-0.5	1.6	-1.5	0.0811	?	0.0236*	0.0299	0.0111*	0.0513*	0.0112*
CC(C)Cn1c(SCC(=O)NC(=O)Nc2ccc3c(c2)OCCO3)nc2ccccc2c1=O	-14.2	16.7*	3.0	-8.2	-2.3	.	0.0142*	0.0436*	0.034	?	0.039*	?
CCOc1ccc(NC(=O)C(=O)N/N=C/c2cccnc2)cc1	.	-1.51	-2.2	.	.	.	.	.	.	.	.	.
CC(Cc1ccccc1)C(=O)NCc1nc2ccccc2s1 (centres undefined)	.	-1.05	9.0	-8.0	0.3	-0.12	.	.	.	.	.	.
CN1CCN(CCCNC(=O)c2cc3c(-c4ccc(Cl)cc4)nn(C)c3s2)CC1	-6.3	.	-2.6	-9.9	-1.7	.	.	.	.	.	.	.
CCOC(=O)N1CCN(c2c(NCCOC)c(=O)c2=O)CC1	-0.9	-0.768	-0.7	-1.6	-0.4	.	.	.	.	.	.	.
O=C(N/N=C/c1sc2ccccc2c1O)c1ccccc1	-5.6	i	4.1	-9.6	0.0	.	.	.	.	.	.	.
O=C(NC(=S)Nc1ccc2oc(=O)ccc2c1)c1cc2ccccc2o1	-1.2	35.1*	3.8	.	.	.	0.0163*	0.0487*	0.034	0.0366*	?	0.0172*
Cc1cccc(CSC(=N)N)c1	-5.9	1.01	5.9	-2.1	0.5	.	.	.	.	.	.	.
CCOC(=O)CN1C(=O)C(C)(C)Oc2ccc(C(=O)NC(C)(C)CC)cc21	-13.6	-0.28	-7.0	11.2	1.8	.	.	.	.	.	.	.
COc1ccc(C(=O)NC(=S)N(C)Cc2ccccc2)cc1Br	-5.8	10.8*	6.3	-2.1	-1.2	0.15	0.00788	0.0192*	0.037	0.022*	0.044*	0.0162*
N#CCCCSc1ncccc1-c1nc2ccccc2[nH]1	-6.3	0.436	3.4	-9.0	1.9	-0.0297	0.00789	0.00606	0.0269	0.00663	0.0203	0.00858
